# In the library only some 2.6% were active in any assay of this set; here they are far more common.
# OXTR agonist: agonists of human oxytocin receptor; CHO-OTR cells, Fluo-8 calcium fluorescence; normalized: DMSO 0%, oxytocin 100%; activation, % at 3 µM; actives 0.32% (n = 320,000); AID 2435;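 active = activation above the mean of all tested compounds plus 3 SD, cutoff set per screening run, cut at about 20% in these data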;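 note: peak over basal fluorescence ratio from a 100 s FLIPR kinetic read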
# OXTR potentiator: potentiators of human oxytocin receptor. activation, % at 3 µM. actives 0.061% (n = 320,000). CHO-OTR cells, Fluo-8 calcium fluorescence, potentiator mode; 0% = oxytocin EC15, 100% = EC100. P30559;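 active = activation above that plate's cutoff, the mean activation of tested compounds plus 3 SD, cut at about 6.6% in these data, passing the limit was not always enough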
#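 System: human OTR in CHO cells / Also added: sub-maximal oxytocin, roughly EC15 / Control set: EC15 oxytocin low, 75 nM oxytocin high / Schedule: 6 min compound pre-incubation at room temperature, 100 s kinetic read / Compound: single-point 3.0 µM / Replication: singlicate / Technique: Fluo-8 calcium dye fluorescence / Read-out basis: % activation of max/min ratio relative to oxytocin controls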
# OX1R antag-1: blocks the human orexin 1 receptor; OX1R-expressing cells, FRET antagonist read-out; inhibition, % at 6.6 µM; actives 1.8% (n = 330,000); AID 485270; in the data active = inhibition mostly above about 38%, no sharp cut-off; inactive = mostly below about 40%
# Target sequence (O43613 whole entry, looked up): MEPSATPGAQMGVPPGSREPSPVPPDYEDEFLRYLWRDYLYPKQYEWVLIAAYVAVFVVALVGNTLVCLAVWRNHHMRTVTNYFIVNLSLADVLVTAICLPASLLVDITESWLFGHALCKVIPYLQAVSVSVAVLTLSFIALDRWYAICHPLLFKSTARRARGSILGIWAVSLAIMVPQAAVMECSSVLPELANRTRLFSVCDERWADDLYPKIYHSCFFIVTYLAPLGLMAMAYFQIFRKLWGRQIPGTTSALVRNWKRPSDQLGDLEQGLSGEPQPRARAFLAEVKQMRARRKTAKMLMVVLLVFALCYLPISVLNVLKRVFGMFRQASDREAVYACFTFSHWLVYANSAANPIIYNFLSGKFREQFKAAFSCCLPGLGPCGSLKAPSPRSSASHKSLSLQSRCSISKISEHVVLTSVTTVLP
# CHO parental Ca: signal in parental CHO cells, OX1R antagonist counter-screen. actives 0.63% (n = 330,000). inhibition, % at 5.6 µM. parental CHO-K1, ATP-induced calcium, Fluo-8 fluorescence;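 active = inhibition above that plate's mean sample inhibition plus 3 SD, cut at about 26% in these data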
#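 Assay system – parental CHO cells · Reagent – ATP stimulus · Detection – intracellular calcium via Fluo-8 no-wash fluorescent dye · Evaluation – percent inhibition of ATP-evoked calcium rise, normalized to controls · Controls – ATP wells versus no-ATP DMSO wells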
# V1aR counter: activates human V1a receptor in oxytocin agonist counter-screen; P37288; CHO-V1R cells, Fluo-8 calcium fluorescence, agonist mode; 0% DMSO, 100% 3 nM vasopressin; activation, % at 3 µM; actives 0.25% (n = 320,000); AID 2797;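 active = activation above the mean activation of all tested compounds plus 3 SD, per screening run, cut at about 20% in these data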;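 note: signal is peak over basal fluorescence ratio across a 100 second FLIPR read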
# OX1R antag-2: blocks the human orexin 1 receptor. inhibition, % at 5 µM. actives 0.43% (n = 330,000). O43613. AID 434989. CHO/OX1R cells, Fluo-8 calcium fluorescence, orexin A;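 active = inhibition above its plate's threshold, mean inhibition of all tested compounds on the plate plus 3 SD, cut at about 37% in these data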
# OX1R HTRF conf: confirmation of human orexin 1 receptor antagonists, HTRF format. shares compounds with OX1R antag-1. OX1R-expressing cells, HTRF antagonist assay. inhibition, % at 6.6 µM. actives 49% (n = 1,800). AID 492964; in the data active = inhibition above about 55%;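 note: CHO cells expressing OX1R stimulated with orexin A at about EC80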
# CHO-K1 HTRF cnt: counter-screen: parental CHO-K1 HTRF response; parental CHO-K1 cells, HTRF counterscreen; actives 48% (n = 1,800); shares compounds with OX1R antag-1; inhibition, % at 6.6 µM; in the data active = inhibition above about 17%
# Hits are given with their value; n = inactive; x = not tested or not shown.
SMILES,OXTR agonist,OXTR potentiator,OX1R antag-1,CHO parental Ca,V1aR counter,OX1R antag-2,OX1R HTRF conf,CHO-K1 HTRF cnt
COc1ccc(OC)c(NC(=O)CSCc2cnn(-c3ccccc3)c2-n2cccc2)c1,n,n,78,n,n,n,77,n
O=C(NCc1cccnc1)C1CCCN(S(=O)(=O)c2cccc3nsnc23)C1 (stereo not given),n,n,89,n,n,n,n,32
Cc1cc[n+](C2=C([O-])c3ccccc3C(=O)/C2=N\S(=O)(=O)c2cccs2)cc1C,n,n,106,n,n,n,n,25
COc1cc(CN(C2CC2)S(=O)(=O)c2ccccc2Br)cc(OC)c1,x,x,n,n,x,n,x,x
COc1ccc(/C(N)=N/OC(=O)/C=C/c2ccccc2)cc1,n,n,n,n,n,n,x,x
CCOC(=O)C1CCN(C(=O)Cn2nc(C)n3cccc3c2=O)CC1,n,n,n,n,n,n,x,x
O=C1c2ccc([N+](=O)[O-])cc2C(=O)N1c1ccc([N+](=O)[O-])cn1,n,n,95,n,n,n,n,63
COc1ccc(CCNC(=O)CCCOc2ccc(C)cc2)cc1OC,n,n,n,n,n,n,x,x
COCCN(C(=S)Nc1c(C)cccc1C)C(C)c1cccs1 (stereo not given),n,n,147,n,n,n,n,n
COc1ccc(-n2nc(C(=O)N3CCCCC3)c(C)c(C#N)c2=O)cc1,n,n,113,n,n,n,77,50
Cn1c2ccccc2c2cc(/C=N/NC(=O)c3ccc(N)cc3)ccc21,n,n,88,n,n,n,88,n
CCOC(=O)c1c(C)oc2c1C(=O)c1ccccc1C2=O,n,n,85,n,n,n,82,47
COc1ccc(NC(=O)C2CCN(S(=O)(=O)c3cccc4nonc34)CC2)cc1,n,n,n,n,n,n,x,x
Cn1c(O)c(N=NC(=O)c2ccco2)c2ccccc21,n,n,166,n,n,n,83,53
Oc1ccc2ccccc2c1N=Nc1ccccn1,n,n,86,n,n,n,n,29
[O-][n+]1onc2c1CCc1nnc(-c3ccccc3)cc1-2,n,n,151,n,n,n,n,70
CCOC(=O)c1sc(NC(=O)Nc2ccccc2Cl)cc1C,n,n,78,n,n,n,n,n
CCOC(=O)c1nn(-c2ccc(Cl)cc2Cl)c(=N)c(C#N)c1C,n,n,n,n,n,n,x,x
COC(=O)Nc1nn(-c2ccc(OC)cc2)c(=O)c(C#N)c1C,n,n,166,n,n,n,59,91
C=CCN1c2ccccc2C(=O)CS1(=O)=O,n,n,n,n,n,n,x,x
COc1ccccc1NC(=O)c1[nH]c(C)c(C(C)=O)c1C,n,n,n,n,n,n,x,x
COc1ccc(S(=O)(=O)N(C)CC(=O)NCc2ccco2)cc1OC,n,n,n,n,n,n,x,x
O=C(NC(=S)Nc1nc(-c2ccccc2)cs1)c1ccco1,n,n,79,n,n,n,63,n
CCOC(=O)C(=O)N=Nc1c(O)n(C)c2ccccc12,n,n,183,n,n,n,n,75
COc1ccc(/C=C/C(=O)O/N=C(\N)c2ccccc2)cc1OC,n,n,81,n,n,n,n,n
SMILES,OXTR agonist,OXTR potentiator,OX1R antag-1,CHO parental Ca,V1aR counter,OX1R antag-2,OX1R HTRF conf,CHO-K1 HTRF cnt
O=C(CSCCN1C(=O)c2ccccc2C1=O)Nc1ccc2ccccc2c1,n,n,81,n,n,n,n,n
CCOc1ccc(NC(=O)COC(=O)c2ccc3c(c2)OCCO3)cc1,n,n,n,n,n,n,x,x
CN(CC(=O)N1CCN(C2CCCCC2)CC1)S(=O)(=O)c1cccc2nsnc12,n,n,n,n,n,n,x,x
N#Cc1ccccc1OCC(=O)NCc1ccccc1CN1CCCC1,n,n,n,n,n,n,x,x
CN(CC(=O)Nc1ccccc1Br)C(=O)c1ccccc1-c1nc2ccccc2s1,n,n,84,n,n,n,71,n
O=C(c1cc([N+](=O)[O-])cc([N+](=O)[O-])c1)N1CCOCC1,n,n,111,n,n,n,n,78
CC(=O)Nc1ccc(NC(=O)C(C)OC(=O)CCCOc2ccc(Cl)c(C)c2)cc1 (stereo not given),n,n,85,n,n,n,78,n
Cc1ccc(CNc2ncc(-c3ccccc3)n2C)o1,n,n,n,n,n,n,x,x
COc1cccc(-c2c(C(=O)N/N=C(\C)c3ccco3)nnn2-c2nonc2N)c1,n,n,n,n,n,n,x,x
O=C(c1ccco1)N1CCN(C(=O)C2CCN(S(=O)(=O)c3cccc4nsnc34)CC2)CC1,n,n,100,n,n,n,n,47
CC(=O)NC1C(c2nc3ccccc3s2)=C(c2ccccc2)C(=O)N1c1ccc(C)cc1 (stereo not given),n,n,n,n,n,n,x,x
CS(=O)(=O)N(CC(=O)Nc1ccccc1Br)Cc1ccccc1,n,n,n,n,n,n,x,x
NC(=O)c1c(NC(=O)Cn2cc([N+](=O)[O-])cn2)sc2c1CCCC2,n,n,101,n,n,n,n,n
O=C1C(NS(=O)(=O)c2ccc(Cl)cc2)=C(N2CCCCC2)C(=O)c2ccccc21,n,n,111,n,n,n,n,41
O=C(CCNS(=O)(=O)c1cccc2nsnc12)NC1CCN(Cc2ccccc2)CC1,n,n,78,n,n,n,n,53
CCOC(=O)Nc1nn(-c2ccc(C)cc2)c(=O)c(C#N)c1C,n,n,120,n,n,n,58,61
O=C(CN1CCOCC1)Nc1cc(C(F)(F)F)ccc1Cl,n,n,n,n,n,n,x,x
Cc1ccc(C(=O)OCC(=O)Nc2c(C)n(C)n(-c3ccccc3)c2=O)cc1[N+](=O)[O-],n,n,n,n,n,n,x,x
O=C(c1ccco1)n1nc(-c2ccco2)nc1SCc1ccccc1,n,n,n,n,n,n,x,x
COc1ccc(Cc2nnc(NC(=O)C3CC(=O)N(c4ccccc4)C3)s2)cc1OC (stereo not given),n,n,n,n,n,n,x,x
O=C1OCc2cccc([N+](=O)[O-])c21,n,n,79,n,n,n,n,33
CCCN(Cc1nnc(-c2ccccc2Cl)o1)C(=O)c1cccc(S(=O)(=O)N2CCOCC2)c1,n,n,n,n,n,n,x,x
